Data from ChEMBL document CHEMBL2407062, “Synthesis and anticancer activities of 5,6,7-trimethoxy-N-phenyl(ethyl)-4-aminoquinazoline derivatives” (Eur J Med Chem, 2013).
The source made the active and inactive calls. No cut-off for these calls is given here.

Key:
[1] = system: PC-3; test: Growth inhibition of human PC3 cells after 72 hrs by MTT assay; assay type: functional, cell-based; details: PC-3, 72 h
Procedure, shortened: (§1)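 Cells in RPMI 1640 with 10% heat-inactivated FBS, 37 °C, 5% CO2. Seeded at 2 × 10³ cells per well. Compounds dissolved in DMSO, diluted in medium, tested at 1–100 μM for 72 h; 0.1% DMSO control. MTT read-out, absorbance at 595 nm. Mean ± SD of triplicate experiments. IC50 taken from the dose–response curve.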

[2] = system: PC-3; test: Induction of apoptosis in human PC3 cells assessed as apoptotic rate at 5 uM after 48 hrs by annexin-V FITC and propidium iodide staining-based FACS flow cytometric analysis relative to control; assay type: functional
Procedure, shortened: (§2)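 PC3 cells exposed to 1, 5 or 10 μM for 24, 48 or 72 h. Controls were 0.1% DMSO and HCPT 10 μM. Cells at 1 × 10⁶/mL washed twice with cold PBS, resuspended in binding buffer, stained with annexin V-FITC and PI. Apoptosis ratio is the sum of early (annexin+/PI−) and late (annexin+/PI+) fractions.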

[3] = molecular target: T1, Mitogen-activated protein kinase; ERK1/ERK2 (Homo sapiens) (UniProt P27361+P28482); test: Inhibition of EGF-induced ERK1/2 phosphorylation in human PC3 cells at 10 uM incubated for 60 mins prior to EGF-treatment measured after 10 mins by Western blotting analysis; assay type: cell-based; details: PC-3
Procedure, shortened: (§3)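 PC3 cells grown 36–48 h in RPMI 1640 with 10% FBS at 37 °C, then serum-starved 24 h. Treated with compound for 60 min, then EGF 10 ng/mL for 10 min; quenched on ice. Cells washed with cold PBS and lysed in NP-40/SDS buffer with Na3VO4 and NaF. Run on 10% SDS-PAGE, PVDF blot probed for pERK1/2 with actin as loading control, ECL detection.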

[4] = system: PC-3; test: Induction of apoptosis in human PC3 cells assessed as apoptotic rate at 1 uM after 72 hrs by annexin-V FITC and propidium iodide staining-based FACS flow cytometric analysis relative to control; assay type: functional; procedure, shortened: as §2
[5] = system: BGC-823; test: Growth inhibition of human BGC823 cells after 72 hrs by MTT assay; assay type: functional, cell-based; details: BGC-823, 72 h; procedure, shortened: as §1
[6] = system: PC-3; test: Induction of apoptosis in human PC3 cells assessed as apoptotic rate at 5 uM after 72 hrs by annexin-V FITC and propidium iodide staining-based FACS flow cytometric analysis relative to control; assay type: functional; procedure, shortened: as §2
[7] = system: PC-3; test: Induction of apoptosis in human PC3 cells assessed as late apoptotic cells at 10 uM after 72 hrs by AO/EB staining-based fluorescence microscopic analysis; assay type: functional, cell-based
Procedure, shortened: (§4)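 PC3 cells seeded at 5 × 10⁴ cells/mL on cover slips, then given fresh medium with 10% FBS plus compound, 10 μM for 24–72 h. HCPT 10 μM positive control. Stained with AO/EB (100 μg/mL) and examined by fluorescence microscopy. Green: live; green-yellow: early apoptotic; orange fragments: late apoptotic; orange without condensed chromatin: necrotic.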

[8] = system: PC-3; test: Induction of apoptosis in human PC3 cells assessed as apoptotic rate at 10 uM after 24 hrs by annexin-V FITC and propidium iodide staining-based FACS flow cytometric analysis relative to control; assay type: functional
Procedure, shortened: (§5)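 PC3 cells (RPMI 1640 with 10% heat-inactivated FBS, 37 °C, 5% CO2) exposed to compound for 24, 48 or 72 h; 0.1% DMSO as negative control. Cells at 1 × 10⁶/mL washed twice in cold PBS, resuspended in binding buffer, stained with Annexin V-FITC and PI. Apoptosis ratio is early (Annexin+/PI−) plus late (Annexin+/PI+) apoptotic cells.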

[9] = system: PC-3; test: Induction of apoptosis in human PC3 cells assessed as cell budding at 10 uM after 24 to 72 hrs by AO/EB staining-based fluorescence microscopic analysis; assay type: functional; procedure, shortened: as §4
[10] = system: PC-3; test: Induction of apoptosis in human PC3 cells assessed as apoptotic rate at 1 uM after 48 hrs by annexin-V FITC and propidium iodide staining-based FACS flow cytometric analysis relative to control; assay type: functional; procedure, shortened: as §2
[11] = system: BGC-823; test: Growth inhibition of human BGC823 cells at 1 uM after 72 hrs by MTT assay relative to control; assay type: functional; details: BGC-823, 72 h, read-out: GI; procedure, shortened: as §1
[12] = system: Bcap37; test: Growth inhibition of human Bcap37 cells at 10 uM after 72 hrs by MTT assay relative to control; assay type: functional; details: Homo sapiens, Bcap37, 72 h; read-out: GI; procedure, shortened: as §1
[13] = system: PC-3; test: Induction of apoptosis in human PC3 cells at 10 uM after 24 to 72 hrs by AO/EB staining-based fluorescence microscopic analysis; assay type: functional, cell-based; procedure, shortened: as §4
[14] = system: Bcap37; test: Growth inhibition of human Bcap37 cells after 72 hrs by MTT assay; assay type: functional, cell-based; details: Bcap37, 72 h; procedure, shortened: as §1
[15] = system: PC-3; test: Induction of apoptosis in human PC3 cells assessed as apoptotic rate at 10 uM after 72 hrs by annexin-V FITC and propidium iodide staining-based FACS flow cytometric analysis relative to control; assay type: functional; procedure, shortened: as §5
[16] = system: PC-3; test: Induction of apoptosis in human PC3 cells assessed as pycnosis at 10 uM after 24 to 72 hrs by AO/EB staining-based fluorescence microscopic analysis; assay type: functional, cell-based; procedure, shortened: as §4
[17] = system: BGC-823; test: Growth inhibition of human BGC823 cells at 10 uM after 72 hrs by MTT assay relative to control; assay type: functional; details: BGC-823, 72 h, read-out: GI; procedure, shortened: as §1
[18] = system: PC-3; test: Induction of apoptosis in human PC3 cells assessed as DNA fragmentation at 10 uM by agarose gel electrophoretic analysis; assay type: functional, cell-based
Procedure, shortened: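 PC3 cells treated at 10 μM. Apoptotic DNA fragments extracted, run on agarose gel electrophoresis, stained with Gold View.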

[19] = system: PC-3; test: Induction of apoptosis in human PC3 cells assessed as apoptotic rate at 1 uM after 24 hrs by annexin-V FITC and propidium iodide staining-based FACS flow cytometric analysis relative to control; assay type: functional; procedure, shortened: as §2
[20] = molecular target: T1, Mitogen-activated protein kinase; ERK1/ERK2 (Homo sapiens); test: Inhibition of EGF-induced ERK1/2 phosphorylation in human PC3 cells at 1.28 uM incubated for 60 mins prior to EGF-treatment measured after 10 mins by Western blotting analysis; assay type: cell-based; details: PC-3; procedure, shortened: as §3
[21] = system: Bcap37; test: Growth inhibition of human Bcap37 cells at 1 uM after 72 hrs by MTT assay relative to control; assay type: functional; details: Homo sapiens, Bcap37, 72 h; read-out: GI; procedure, shortened: as §1
[22] = system: PC-3; test: Induction of apoptosis in human PC3 cells assessed as apoptotic rate after 24 to 72 hrs by annexin-V FITC and propidium iodide staining-based FACS flow cytometric analysis; assay type: functional, cell-based; procedure, shortened: as §2
[23] = system: PC-3; test: Growth inhibition of human PC3 cells at 10 uM after 72 hrs by MTT assay relative to control; assay type: functional; details: Homo sapiens, PC-3, 72 h; read-out: GI; procedure, shortened: as §1
[24] = system: PC-3; test: Induction of apoptosis in human PC3 cells assessed as apoptotic cells at 10 uM after 72 hrs by Hoechst 33258 staining-based fluorescence microscopic analysis; assay type: functional, cell-based
Procedure, shortened: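 PC3 cells treated at 1 and 10 μM for 72 h, then stained with Hoechst 33258 and viewed by fluorescence microscopy. DMSO negative control; HCPT 10 μM for 72 h positive control. Bright blue condensed nuclei were scored as apoptotic.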

[25] = system: PC-3; test: Induction of apoptosis in human PC3 cells assessed as apoptotic rate at 5 uM after 24 hrs by annexin-V FITC and propidium iodide staining-based FACS flow cytometric analysis relative to control; assay type: functional; procedure, shortened: as §2
[26] = system: PC-3; test: Induction of apoptosis in human PC3 cells assessed as apoptotic rate at 1 to 10 uM by annexin-V FITC and propidium iodide staining-based FACS flow cytometric analysis; assay type: functional, cell-based; details: TDE = time-dependent effect; procedure, shortened: as §2
[27] = system: PC-3; test: Induction of necrosis in human PC3 cells at 10 uM after 72 hrs by AO/EB staining-based fluorescence microscopic analysis; assay type: cell-based; details: pc-3, 72 h; procedure, shortened: as §4
[28] = system: PC-3; test: Growth inhibition of human PC3 cells at 1 uM after 72 hrs by MTT assay relative to control; assay type: functional; details: Homo sapiens, PC-3, 72 h; read-out: GI; procedure, shortened: as §1
[29] = system: PC-3; test: Induction of apoptosis in human PC3 cells assessed as membrane blebbing at 10 uM after 24 to 72 hrs by AO/EB staining-based fluorescence microscopic analysis; assay type: functional, cell-based; procedure, shortened: as §4
[30] = system: PC-3; test: Induction of apoptosis in human PC3 cells assessed as apoptotic rate at 10 uM after 48 hrs by annexin-V FITC and propidium iodide staining-based FACS flow cytometric analysis relative to control; assay type: functional; procedure, shortened: as §5
[31] = system: PC-3; test: Induction of apoptosis in human PC3 cells assessed as apoptotic rate at 20 uM after 48 hrs by annexin-V FITC and propidium iodide staining-based FACS flow cytometric analysis relative to control; assay type: functional; procedure, shortened: as §5
[32] = system: PC-3; test: Induction of apoptosis in human PC3 cells assessed as compact nucleus at 10 uM after 72 hrs by Hoechst 33258 staining-based fluorescence microscopic analysis; assay type: functional, cell-based
Procedure, shortened: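 PC3 cells treated 72 h, then stained with Hoechst 33258 and viewed by fluorescence microscopy. DMSO served as negative control. Live nuclei scored as uniformly light blue; apoptotic nuclei bright blue with condensed chromatin and karyopyknosis.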

[33] = system: PC-3; test: Induction of apoptosis in human PC3 cells assessed as apoptotic rate at 20 uM after 72 hrs by annexin-V FITC and propidium iodide staining-based FACS flow cytometric analysis relative to control; assay type: functional; procedure, shortened: as §5
[34] = system: PC-3; test: Induction of apoptosis in human PC3 cells assessed as apoptotic rate at 30 uM after 48 hrs by annexin-V FITC and propidium iodide staining-based FACS flow cytometric analysis relative to control; assay type: functional; procedure, shortened: as §5
[35] = system: PC-3; test: Induction of apoptosis in human PC3 cells assessed as apoptotic rate at 20 uM after 24 hrs by annexin-V FITC and propidium iodide staining-based FACS flow cytometric analysis relative to control; assay type: functional; procedure, shortened: as §5
[36] = system: PC-3; test: Induction of apoptosis in human PC3 cells assessed as apoptotic rate at 30 uM after 24 hrs by annexin-V FITC and propidium iodide staining-based FACS flow cytometric analysis relative to control; assay type: functional; procedure, shortened: as §5
[37] = system: PC-3; test: Induction of apoptosis in human PC3 cells assessed as pycnosis at 10 uM after 48 hrs by AO/EB staining-based fluorescence microscopic analysis; assay type: functional, cell-based
Procedure, shortened: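 PC3 cells seeded at 5 × 10⁴ cells/mL on sterile coverslips. Medium replaced with fresh medium plus 10% FBS containing compound, treated 24–72 h. Coverslips inverted onto acridine orange/ethidium bromide stain ([…] as printed) and read by fluorescence microscopy. Live cells scored green, early apoptotic green-yellow, late apoptotic orange, necrotic orange without condensed chromatin.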

[38] = system: PC-3; test: Induction of apoptosis in human PC3 cells assessed as apoptotic rate at 30 uM after 72 hrs by annexin-V FITC and propidium iodide staining-based FACS flow cytometric analysis relative to control; assay type: functional; procedure, shortened: as §5

T1 sequence (P27361 whole entry, looked up): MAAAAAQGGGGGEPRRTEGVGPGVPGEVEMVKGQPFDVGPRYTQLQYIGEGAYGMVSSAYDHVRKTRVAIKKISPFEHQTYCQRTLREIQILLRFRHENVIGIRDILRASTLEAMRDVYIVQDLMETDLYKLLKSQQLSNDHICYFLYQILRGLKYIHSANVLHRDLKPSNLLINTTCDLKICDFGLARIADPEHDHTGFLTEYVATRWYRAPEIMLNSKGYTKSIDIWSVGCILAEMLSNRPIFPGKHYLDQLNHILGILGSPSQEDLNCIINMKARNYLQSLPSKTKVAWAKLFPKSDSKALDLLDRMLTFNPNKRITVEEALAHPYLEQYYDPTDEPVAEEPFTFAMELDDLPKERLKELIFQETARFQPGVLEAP
T1 sequence (P28482 whole entry, looked up): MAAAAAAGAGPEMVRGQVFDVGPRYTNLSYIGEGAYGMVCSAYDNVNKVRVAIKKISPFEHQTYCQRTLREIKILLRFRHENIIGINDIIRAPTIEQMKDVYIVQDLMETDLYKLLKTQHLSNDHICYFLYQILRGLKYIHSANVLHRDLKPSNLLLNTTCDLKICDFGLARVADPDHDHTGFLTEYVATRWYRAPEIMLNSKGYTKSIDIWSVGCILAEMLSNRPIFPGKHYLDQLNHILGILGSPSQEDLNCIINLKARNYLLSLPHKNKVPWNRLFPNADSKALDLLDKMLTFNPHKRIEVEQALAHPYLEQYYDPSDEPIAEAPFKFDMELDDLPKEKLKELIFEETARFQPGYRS

With `COc1cc2ncnc(NCCc3ccccc3F)c2c(OC)c1OC` the IC50 [1] was 6.2 µM, the Activity [2] was 11.1% and the inhibition [3] was “Active”. For the same compound, the Activity [4] was 11.6%, the IC50 [5] was 3.2 µM and the Activity [6] was 19.8%. For the same compound, the Activity [7] was “Active”, the Activity [8] was 10.9% and the Activity [9] was “Active”. It also gave an Activity [10] of 9.5%, an inhibition of growth at 1 µM [11] of 38.7% and an inhibition of growth at 10 µM [12] of 90.4%. The Activity [13] was “Active”, the IC50 [14] was 3.1 µM and the Activity [15] was 31.8%. The Activity [16] was “Active”, the inhibition of growth at 10 µM [17] was 88.2% and the Activity [18] was “Active”. The Activity [19] was 5.1%, the inhibition [20] was “Active” and the inhibition of growth at 1 µM [21] was 46.5%. For the same compound, the Activity [22] was “Dose-dependent effect”, the inhibition of growth at 10 µM [23] was 90.6% and the Activity [24] was “Active”. The Activity [25] was 8.2%, the Activity [26] was “tde” and the Activity [27] was “Non-toxic”. For the same compound, the inhibition of growth at 1 µM [28] was 22.6%, the Activity [29] was “Active” and the Activity [30] was 16.4%.

In the case of `CC[C@@]1(O)C(=O)OCc2c1cc1n(c2=O)Cc2cc3cc(O)ccc3nc2-1` [HYDROXYCAMPTOTHECIN], the Activity [31] is reported as 11.9%, the Activity [8] is reported as 5.7% and the Activity [32] is reported as “Active”. For the same compound, the Activity [33] was 19.8%, the Activity [15] was 17% and the Activity [34] was 12.8%. The Activity [35] was 7.4%, the Activity [36] was 11.9% and the Activity [37] was “Active”. For the same compound, the Activity [38] was 38.2% and the Activity [30] was 8.3%.
